According to ChEMBL document CHEMBL3124917, “Design, synthesis, and biological evaluation of deuterated C-aryl glycoside as a potent and long-acting renal sodium-dependent glucose cotransporter 2 inhibitor for the treatment of type 2 diabetes” (J Med Chem, 2014):

Test system: Canis familiaris
Assay: Antidiabetic activity in Beagle dog assessed as urinary glucose excretion at 0.03 mg/kg, po administered 1 hr prior to glucose challenge measured after 8 to 24 hrs relative to dapagliflozin
Format: functional, Canis lupus familiaris, Urine
Conditions: not given
Outline: (§1)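 Overnight-fasted beagle dogs, n = 3 per group, given 0.03 mg/kg orally by gavage in 10% PEG400; vehicle controls received 10% PEG400. Oral glucose (2 g/kg, 5 mL/kg) given 1 h post-dose. Expressed as % of reference positive control; mean ± SD.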

Row | SMILES | Activity [mg]
1 | [2H]C([2H])(c1ccc(OC([2H])([2H])C([2H])([2H])[2H])cc1)c1cc([C@@H]2O[C@H](CO)[C@@H](O)[C@H](O)[C@H]2O)ccc1Cl | 11000

Test system: Canis familiaris
Assay: Antidiabetic activity in Beagle dog assessed as urinary glucose excretion at 0.03 mg/kg, po administered 1 hr prior to glucose challenge measured after 1 to 8 hrs relative to dapagliflozin
Format: functional, Canis lupus familiaris, Urine
Conditions: not given
Outline: as §1, with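 “post-dose. Urine collected in metabolic cages at 0–8 and 8–24 h, glucose read on a biochemistry analyzer.” for “post-dose.”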

Row | SMILES | Activity [mg]
2 | [2H]C([2H])(c1ccc(OC([2H])([2H])C([2H])([2H])[2H])cc1)c1cc([C@@H]2O[C@H](CO)[C@@H](O)[C@H](O)[C@H]2O)ccc1Cl | 4360

Test system: Rattus norvegicus
Assay: Antidiabetic activity in Sprague-Dawley rat assessed as urinary glucose excretion at 1 mg/kg, po administered 1 hr prior to glucose challenge measured after 1 to 4 hrs relative to dapagliflozin
Format: functional, Urine
Conditions: not given
Outline: (§2)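 Overnight-fasted Sprague-Dawley rats, n = 3 per group, dosed 1 mg/kg by oral gavage in 30% PEG400; controls received vehicle. Oral glucose (2 g/kg, 10 mL/kg) given 1 h post-dose. Urine collected in metabolic cages at 0–4 and 4–24 h, glucose measured on a biochemistry analyzer. Expressed as % of reference positive control; mean ± SD.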

Row | SMILES | Activity [mg]
3 | [2H]C([2H])(c1ccc(OC([2H])([2H])C([2H])([2H])[2H])cc1)c1cc([C@@H]2O[C@H](CO)[C@@H](O)[C@H](O)[C@H]2O)ccc1Cl | 137

Test system: Rattus norvegicus
Assay: Antidiabetic activity in Sprague-Dawley rat assessed as urinary glucose excretion at 1 mg/kg, po administered 1 hr prior to glucose challenge measured after 4 to 24 hrs relative to dapagliflozin
Format: functional, Urine
Conditions: not given
Outline: as §2

Row | SMILES | Activity [mg]
4 | [2H]C([2H])(c1ccc(OC([2H])([2H])C([2H])([2H])[2H])cc1)c1cc([C@@H]2O[C@H](CO)[C@@H](O)[C@H](O)[C@H]2O)ccc1Cl | 1940

Test system: Rattus norvegicus
Assay: Antidiabetic activity in Sprague-Dawley rat assessed as urinary glucose excretion at 1 mg/kg, po administered 1 hr prior to glucose challenge measured after 1 to 24 hrs relative to dapagliflozin
Format: functional, Urine
Conditions: not given
Outline: as §2

Row | SMILES | Activity [mg]
5 | [2H]C([2H])(c1ccc(OC([2H])([2H])C([2H])([2H])[2H])cc1)c1cc([C@@H]2O[C@H](CO)[C@@H](O)[C@H](O)[C@H]2O)ccc1Cl | 2080

Test system: not listed separately
Assay: AUC (0 to infinity) in Sprague-Dawley rat at 3 mg/kg, po by LC-MS/MS analysis
Format: ADME, organism-based
Design: time infinity, dose 3 mg/kg, route oral
Conditions: plasma
Outline: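 Male Sprague-Dawley rats, n = 4 per group, overnight-fasted. Oral gavage of 3 or 1 mg/kg in 30% PEG400; i.v. arm at 1 mg/kg. Orbital plexus blood taken under ether at 0.083–24 h; plasma deproteinized and assayed by LC-MS/MS. Noncompartmental parameters derived; mean ± SD reported.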

Row | SMILES | AUC(0-inf) [ng·h/mL]
6 | [2H]C([2H])(c1ccc(OC([2H])([2H])C([2H])([2H])[2H])cc1)c1cc([C@@H]2O[C@H](CO)[C@@H](O)[C@H](O)[C@H]2O)ccc1Cl | 22400

Test system: Canis familiaris
Assay: Antidiabetic activity in Beagle dog assessed as urinary glucose excretion at 0.03 mg/kg, po administered 1 hr prior to glucose challenge measured after 1 to 24 hrs relative to dapagliflozin
Format: functional, Canis lupus familiaris, Urine
Conditions: not given
Outline: as §1, with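 “post-dose. Urine collected in metabolic cages at 0–8 and 8–24 h, glucose read on a biochemistry analyzer.” for “post-dose.”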

Row | SMILES | Activity [mg]
7 | [2H]C([2H])(c1ccc(OC([2H])([2H])C([2H])([2H])[2H])cc1)c1cc([C@@H]2O[C@H](CO)[C@@H](O)[C@H](O)[C@H]2O)ccc1Cl | 15400
